# Measured values as given in the array DNA melting data of Ke et al. (doi:10.1101/2024.01.08.574731).
# Assays:
# [1] = melting temperature; fluorescence melt of hairpins on a sequencing array, two-state fit, raised by 9.35 °C to match UV melts; conditions: sodium 0.088 M
# Summary of the method: (§1)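 Cy3 fluorescence of library hairpins on a sequenced MiSeq flow cell, with annealed Cy3 and quencher oligos, was imaged in 50 mM Na-HEPES pH 8.0, 25 mM NaCl in 2.5 °C steps up to 60 °C. Signals were normalised to pre-quench Cy3 and to control variants. Melting temperature and folding enthalpy came from bootstrapped two-state fits, inverse-variance combined over four replicates. Fitted temperatures were raised by 9.35 °C to match UV melts.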
# [2] = folding enthalpy; higher = less favourable; fluorescence melt of hairpins on a sequencing array, two-state fit; conditions: sodium 0.088 M
# Summary of the method: as §1
Sequence,Tm [1],folding enthalpy [2]
GTGTTGCGAAAGCATCAC (((.(((....))).))),54 °C,-30.7 kcal/mol
GCCATCCGAAAGGAAGGC (((.(((....))).))),57.9 °C,-31.3 kcal/mol
GGTCGCGGAAACGTGACC ((((.((....)).)))),63.5 °C,-51.2 kcal/mol
GCTTTGCGAAAGCACGGC ((..(((....)))..)),41.7 °C,-16.6 kcal/mol
GCCGACGAAAGTCAGGGC ((((((....)))..))),55.1 °C,-36.8 kcal/mol
GCGAGTCGTCGC ((((....)))),53.1 °C,-22.3 kcal/mol
GACAACGGAAACGTTGCC (.(((((....))))).),44.9 °C,-17.4 kcal/mol
GGTTAACGAAAGTTGACC (((.(((....))).))),53.2 °C,-27.6 kcal/mol
GGTTGAGGAAACCCAACC (((((.(....).))))),45.2 °C,-39.4 kcal/mol
GTAGCGACGAAAGTCTAC (((..(((....)))))),26.9 °C,-13.2 kcal/mol
GTGTGTCGAAAGACGCAC (((.(((....))).))),61.4 °C,-37.7 kcal/mol
GGTGGTGGAAACGCTACC (((.(.(....).).))),40.4 °C,-28.1 kcal/mol
GCTGGGACGAAAGTCAGC (((..(((....)))))),46.3 °C,-19.3 kcal/mol
GAGCCGGGAAACCGGTTC ((.((((....)))).)),55 °C,-34.5 kcal/mol
GTTATAGGAAACTGTAAC ((((.((....)).)))),34 °C,-27.2 kcal/mol
GATGTGCGAAAGCATATC (((.(((....))).))),54.2 °C,-32.6 kcal/mol
GTGGATCCGAAAGGACAC (((..(((....)))))),39.4 °C,-23.3 kcal/mol
GCAATACGAAAGTACTGC (((.(((....))).))),43.9 °C,-31.3 kcal/mol
GCGATCATTCGC ((((....)))),50.7 °C,-26.6 kcal/mol
GACTGCCGAAAGGCGTC (((.(((....)))))),53.8 °C,-13.8 kcal/mol
GCTCTTGGAAACAAGAAC (.(((((....))))).),31.4 °C,-16.3 kcal/mol
GATCGAACTGTCGATC ((((((....)))))),49.2 °C,-31.1 kcal/mol
GCAAAACGAAAGTTATGC (((.(((....))).))),45.8 °C,-28.9 kcal/mol

Sequence,Tm [1],folding enthalpy [2]
GTGGGGGGAAACCCCTAC ((.((((....)))).)),52.2 °C,-17.8 kcal/mol
GCGACAGCTCGC ((((....)))),67 °C,-9.44 kcal/mol
GTATCTGGAAACAGGTAC (((.(((....))).))),42.7 °C,-36.2 kcal/mol
GAGCGCGAAAGCGCACTC ((((((....)))..))),60.4 °C,-10 kcal/mol
GATCTTGCCCAAGATC ((((((....)))))),48.9 °C,-45.9 kcal/mol
GACTTCGCGAAAGCGGTC (((..(((....)))))),35.1 °C,-7.56 kcal/mol
GCGACCGAAAGGTGCGC ((((((....))).))),67.1 °C,-28.9 kcal/mol
GATCGCCTAGCGATC ((((((...)))))),68.6 °C,-30.6 kcal/mol
GAAAGCCGAAAGGCGTTC (((.(((....))).))),52.3 °C,-12.3 kcal/mol
CGGGCGGAAACGCGGCCG ((((((....)))..))),59.5 °C,-36 kcal/mol
GCTATCGAAAGATTAAGC ((((((....)))..))),34.6 °C,-17.1 kcal/mol
GTTTCAGGAAACTGAGAC ((.((((....)))).)),37.3 °C,-24.9 kcal/mol
GTGGACGAAAGTCTTCAC ((((((....)))..))),32.4 °C,-12.8 kcal/mol
TTGATGAAAATCAA (((((....))))),32.8 °C,-13.4 kcal/mol
GTTAACGAAAGTTAAAAC ((((((....)))..))),30.2 °C,-9.6 kcal/mol
GATCCCGAAAGGGGTATC ((((((....)))..))),35.7 °C,-11.8 kcal/mol
GTCATTACGAAAGTAGAC (((..(((....)))))),26.7 °C,-9.42 kcal/mol
GCTTTCGAAAGAACGAGC ((((((....)))..))),28.9 °C,-15.1 kcal/mol
GCGGGGCGAAAGCGGCGC (((..((....))..))),66.8 °C,-34.7 kcal/mol
GTAGTTGGAAACAACTAC (((((((....))))))),56.1 °C,-43.5 kcal/mol
GATCCGGTTGCGGATC ((((((....)))))),59.6 °C,-40.3 kcal/mol
GATATGCGAAAGCACATC (((.(((....))).))),39.3 °C,-19.1 kcal/mol
GTGTTCGAAAGAACTCAC ((((((....)))..))),38.1 °C,-13.7 kcal/mol

Sequence,Tm [1],folding enthalpy [2]
GTCACCGAAAGGTCAGAC ((((((....)))..))),32.2 °C,-14.5 kcal/mol
GATCGAACCTTCGATC ((((((....)))))),53.5 °C,-40.7 kcal/mol
GAGGATGGAAACATCCCC (.(((((....))))).),42.8 °C,-11.5 kcal/mol
GCGGCAATCCGC ((((....)))),52.3 °C,-21.9 kcal/mol
GGTCGCGAAAGCGTCACC ((((((....)))..))),40.1 °C,-13.3 kcal/mol
GGCCTCGAAAGAGGGGCC ((((((....)))..))),54.9 °C,-23 kcal/mol
GTAGCAGGAAACTGTTAC (((.(((....))).))),40.5 °C,-30.4 kcal/mol
GATCACGATGTGATC ((((((...)))))),58.5 °C,-30.8 kcal/mol
GGGCGCCGAAAGGCTCCC (((.(((....))).))),60.7 °C,-25.7 kcal/mol
GTAATTGGAAACAATCAC ((.((((....)))).)),27.4 °C,-11.6 kcal/mol
GCGTTTGAACGC ((((....)))),56.7 °C,-20.3 kcal/mol
GCCGAACCGAAAGGTGGC (((..(((....)))))),53.1 °C,-26.4 kcal/mol
GATCGTCTCAACGATC ((((((....)))))),57.6 °C,-41.6 kcal/mol
GGCTACCCGAAAGGGGCC (((..(((....)))))),50.6 °C,-18.9 kcal/mol
GTGAGACCGAAAGGTCAC (((..(((....)))))),50.4 °C,-16.1 kcal/mol
GGCTCCCGAAAGGGCGCC (((.(((....))).))),62.6 °C,-33.6 kcal/mol
GTCGATCGAAAGATAGAC (((.(((....))).))),50.4 °C,-42.7 kcal/mol
GCGTAGGGAAACCCACAC (.((.((....)).)).),21.3 °C,-10.6 kcal/mol
GCCCTCCCGAAAGGGGGC (((..(((....)))))),58 °C,-16.1 kcal/mol
GAAGAGGGAAACCTCTTC (((((((....))))))),55.3 °C,-33.5 kcal/mol
GATCTAGTAGTAGATC ((((((....)))))),43.4 °C,-29.1 kcal/mol
GCGTGCGAAAGCACCGC ((((((....))).))),67.2 °C,-13.8 kcal/mol
GATCGAGTTATCGATC ((((((....)))))),58.6 °C,-41.7 kcal/mol
